≈ marks a conversion by molar mass, not a printed value.
What was measured:
[1] = test system: A549; assay: In vitro inhibitory concentration against proliferation of A459 cell line.; details: Homo sapiens
[2] = target: Proto-oncogene tyrosine-protein kinase Src (Homo sapiens, UniProt P12931); assay: In vitro inhibitory concentration against src-tyrosine kinase
[3] = target: Vascular endothelial growth factor receptor 2 (Homo sapiens, UniProt P35968); assay: In vitro inhibitory concentration against VEGF receptor 2.
Sequence of Vascular endothelial growth factor receptor 2 (P35968 whole entry): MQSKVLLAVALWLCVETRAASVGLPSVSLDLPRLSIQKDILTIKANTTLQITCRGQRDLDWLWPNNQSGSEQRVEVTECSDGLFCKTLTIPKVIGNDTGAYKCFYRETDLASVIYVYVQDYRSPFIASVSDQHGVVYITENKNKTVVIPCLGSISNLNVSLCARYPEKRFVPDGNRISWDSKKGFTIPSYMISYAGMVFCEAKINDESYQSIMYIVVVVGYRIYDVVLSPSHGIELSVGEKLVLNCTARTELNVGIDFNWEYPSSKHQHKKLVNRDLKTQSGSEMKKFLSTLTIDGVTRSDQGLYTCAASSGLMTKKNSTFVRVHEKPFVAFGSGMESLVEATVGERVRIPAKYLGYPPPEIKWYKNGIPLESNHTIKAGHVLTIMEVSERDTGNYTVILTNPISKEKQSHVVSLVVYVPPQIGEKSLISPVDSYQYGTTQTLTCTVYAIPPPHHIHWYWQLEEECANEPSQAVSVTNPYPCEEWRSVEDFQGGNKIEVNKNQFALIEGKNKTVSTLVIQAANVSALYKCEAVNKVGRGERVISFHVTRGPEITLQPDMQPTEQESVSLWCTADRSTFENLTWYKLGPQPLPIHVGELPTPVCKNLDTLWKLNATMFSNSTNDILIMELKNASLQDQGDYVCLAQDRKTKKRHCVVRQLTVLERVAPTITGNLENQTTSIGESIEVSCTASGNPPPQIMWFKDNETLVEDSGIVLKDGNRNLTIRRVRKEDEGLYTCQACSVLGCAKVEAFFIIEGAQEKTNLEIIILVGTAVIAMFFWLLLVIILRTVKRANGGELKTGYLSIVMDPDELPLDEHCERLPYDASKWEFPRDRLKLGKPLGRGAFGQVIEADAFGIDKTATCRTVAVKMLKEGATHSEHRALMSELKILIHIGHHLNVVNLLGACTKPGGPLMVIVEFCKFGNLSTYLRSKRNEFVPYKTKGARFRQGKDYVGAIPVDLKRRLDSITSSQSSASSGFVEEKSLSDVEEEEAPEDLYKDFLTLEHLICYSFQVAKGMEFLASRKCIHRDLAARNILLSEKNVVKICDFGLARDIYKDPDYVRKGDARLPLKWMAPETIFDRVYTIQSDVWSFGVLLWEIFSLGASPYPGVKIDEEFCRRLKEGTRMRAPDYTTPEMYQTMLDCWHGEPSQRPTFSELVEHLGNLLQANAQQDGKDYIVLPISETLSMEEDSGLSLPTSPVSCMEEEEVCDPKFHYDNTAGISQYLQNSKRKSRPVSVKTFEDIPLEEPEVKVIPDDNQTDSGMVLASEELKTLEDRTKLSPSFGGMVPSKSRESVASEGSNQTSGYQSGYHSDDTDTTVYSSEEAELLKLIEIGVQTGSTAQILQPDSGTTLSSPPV
Summary of the method: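 KDR kinase selectivity assay, using a previously reported method. IC50 is the mean of at least three independent dose-response curves.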

[4] = Vdss in rat i.v. at 2 mg/kg concentration; type: ADME, organism-based; set-up: dose 2 mg/kg, route intravenous; details: in vivo, iv, read-out: Vdss
Summary of the method: (§1)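 Single-dose rat pharmacokinetics: intravenous 2 mg/kg in 25% (w/v) hydroxypropyl-β-cyclodextrin/Sorenson's phosphate buffer (pH 5.5), or oral 20 mg/kg. Oral parameters are Cmax, AUC0-∞ and 24 h blood level. Intravenous parameters are clearance, terminal half-life and Vdss. Bioavailability (F) is derived from the oral and intravenous arms.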

[5] = Cmax in rat p.o. at 20 mg/kg concentration; type: ADME, organism-based; set-up: dose 20 mg/kg, route oral; details: in vivo, po; summary of the method: as §1
[6] = Cl in rat i.v. at 2 mg/kg concentration; type: ADME, organism-based; set-up: dose 2 mg/kg, route intravenous; details: in vivo, iv; summary of the method: as §1
[7] = AUC in rat p.o. at 20 mg/kg concentration; type: ADME, organism-based; set-up: dose 20 mg/kg, route oral; details: plasma, po; summary of the method: as §1
[8] = C24h in rat p.o. at 20 mg/kg concentration; type: ADME, organism-based; set-up: dose 20 mg/kg, route oral; details: in vivo, po, read-out: C24h; summary of the method: as §1
[9] = Half life in rat i.v. at 2 mg/kg concentration; type: ADME, organism-based; set-up: dose 2 mg/kg, route intravenous; details: in vivo, iv; summary of the method: as §1
[10] = Solubility was determined; type: physicochemical
[11] = pKa was determined; type: physicochemical
[12] = target: Fibroblast growth factor receptor 1 (Homo sapiens, UniProt P11362); assay: In vitro inhibition of Fibroblast growth factor receptor (FTK)
Sequence of Fibroblast growth factor receptor 1 (P11362 whole entry): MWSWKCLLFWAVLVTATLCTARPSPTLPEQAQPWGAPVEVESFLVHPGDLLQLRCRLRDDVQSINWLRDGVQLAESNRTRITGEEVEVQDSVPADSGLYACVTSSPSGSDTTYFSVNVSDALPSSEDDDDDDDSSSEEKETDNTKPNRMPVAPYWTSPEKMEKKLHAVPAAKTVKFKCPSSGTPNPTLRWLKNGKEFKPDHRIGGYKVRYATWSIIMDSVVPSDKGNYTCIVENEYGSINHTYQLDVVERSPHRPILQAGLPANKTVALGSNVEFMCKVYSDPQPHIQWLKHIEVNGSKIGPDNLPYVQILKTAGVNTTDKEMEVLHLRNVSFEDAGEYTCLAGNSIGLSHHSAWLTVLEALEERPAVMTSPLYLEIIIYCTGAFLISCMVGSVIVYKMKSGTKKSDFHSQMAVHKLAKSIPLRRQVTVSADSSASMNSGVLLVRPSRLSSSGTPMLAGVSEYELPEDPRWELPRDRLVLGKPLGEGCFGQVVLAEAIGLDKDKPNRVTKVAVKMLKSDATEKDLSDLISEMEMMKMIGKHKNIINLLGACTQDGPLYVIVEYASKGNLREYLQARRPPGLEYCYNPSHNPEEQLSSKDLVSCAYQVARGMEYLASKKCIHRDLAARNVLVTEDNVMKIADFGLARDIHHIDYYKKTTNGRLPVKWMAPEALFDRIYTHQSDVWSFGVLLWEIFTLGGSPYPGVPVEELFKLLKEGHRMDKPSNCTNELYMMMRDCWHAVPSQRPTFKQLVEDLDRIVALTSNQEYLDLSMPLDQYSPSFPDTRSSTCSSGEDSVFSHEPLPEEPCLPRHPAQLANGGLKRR

[13] = species: Rattus norvegicus; assay: Percentage in free rat serum was determined; type: ADME, organism-based
[14] = target: Vascular endothelial growth factor receptor 1 (Homo sapiens, UniProt P17948); assay: Inhibition of Vascular endothelial growth factor receptor 1
Sequence of Vascular endothelial growth factor receptor 1 (P17948 whole entry): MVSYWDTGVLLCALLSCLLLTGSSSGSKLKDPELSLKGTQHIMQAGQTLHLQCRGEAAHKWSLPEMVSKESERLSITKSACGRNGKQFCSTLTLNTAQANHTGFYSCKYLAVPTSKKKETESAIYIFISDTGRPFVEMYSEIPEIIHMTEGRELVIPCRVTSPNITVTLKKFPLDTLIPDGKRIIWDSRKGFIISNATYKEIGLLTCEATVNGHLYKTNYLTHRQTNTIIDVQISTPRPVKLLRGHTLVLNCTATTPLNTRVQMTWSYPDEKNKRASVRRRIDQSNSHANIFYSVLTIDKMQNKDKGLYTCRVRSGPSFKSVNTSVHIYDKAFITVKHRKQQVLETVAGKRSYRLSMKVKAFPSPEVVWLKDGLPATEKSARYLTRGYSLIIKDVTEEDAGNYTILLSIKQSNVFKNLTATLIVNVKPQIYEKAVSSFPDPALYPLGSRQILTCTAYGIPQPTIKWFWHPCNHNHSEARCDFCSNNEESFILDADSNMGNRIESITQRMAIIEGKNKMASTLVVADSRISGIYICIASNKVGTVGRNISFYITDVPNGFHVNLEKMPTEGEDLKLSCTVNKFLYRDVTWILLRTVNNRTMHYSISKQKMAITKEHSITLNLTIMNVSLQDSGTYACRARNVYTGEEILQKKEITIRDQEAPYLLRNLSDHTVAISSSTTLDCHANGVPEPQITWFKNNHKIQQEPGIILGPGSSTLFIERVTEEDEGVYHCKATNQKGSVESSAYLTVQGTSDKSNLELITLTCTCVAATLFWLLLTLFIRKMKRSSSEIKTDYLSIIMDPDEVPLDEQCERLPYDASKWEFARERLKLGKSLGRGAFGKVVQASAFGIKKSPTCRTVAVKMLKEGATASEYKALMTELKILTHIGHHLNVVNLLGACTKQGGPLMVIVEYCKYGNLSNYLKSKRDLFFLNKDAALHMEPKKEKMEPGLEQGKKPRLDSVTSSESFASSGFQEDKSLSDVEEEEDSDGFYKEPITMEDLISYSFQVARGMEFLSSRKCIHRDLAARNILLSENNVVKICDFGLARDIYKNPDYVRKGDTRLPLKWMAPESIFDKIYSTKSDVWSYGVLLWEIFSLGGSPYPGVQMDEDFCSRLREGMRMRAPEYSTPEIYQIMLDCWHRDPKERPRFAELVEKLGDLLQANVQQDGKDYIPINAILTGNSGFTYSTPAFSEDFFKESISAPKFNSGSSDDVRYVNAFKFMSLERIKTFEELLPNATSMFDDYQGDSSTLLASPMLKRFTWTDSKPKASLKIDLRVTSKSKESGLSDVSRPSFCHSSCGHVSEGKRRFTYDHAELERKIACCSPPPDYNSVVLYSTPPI

[15] = target: Angiopoietin-1 receptor (Homo sapiens, UniProt Q02763); assay: Inhibition of Tyrosine protein kinase receptor TIE-2
[16] = Bioavailability in rat (dose 20 mg/kg p.o.); details: in vivo, po
[17] = Total body clearance in rat i.v. at 2 mg/kg concentration; type: ADME, organism-based; set-up: dose 2 mg/kg, route intravenous; details: in vivo, iv; summary of the method: as §1

Sequence of Proto-oncogene tyrosine-protein kinase Src (P12931 2-536 limits assumed): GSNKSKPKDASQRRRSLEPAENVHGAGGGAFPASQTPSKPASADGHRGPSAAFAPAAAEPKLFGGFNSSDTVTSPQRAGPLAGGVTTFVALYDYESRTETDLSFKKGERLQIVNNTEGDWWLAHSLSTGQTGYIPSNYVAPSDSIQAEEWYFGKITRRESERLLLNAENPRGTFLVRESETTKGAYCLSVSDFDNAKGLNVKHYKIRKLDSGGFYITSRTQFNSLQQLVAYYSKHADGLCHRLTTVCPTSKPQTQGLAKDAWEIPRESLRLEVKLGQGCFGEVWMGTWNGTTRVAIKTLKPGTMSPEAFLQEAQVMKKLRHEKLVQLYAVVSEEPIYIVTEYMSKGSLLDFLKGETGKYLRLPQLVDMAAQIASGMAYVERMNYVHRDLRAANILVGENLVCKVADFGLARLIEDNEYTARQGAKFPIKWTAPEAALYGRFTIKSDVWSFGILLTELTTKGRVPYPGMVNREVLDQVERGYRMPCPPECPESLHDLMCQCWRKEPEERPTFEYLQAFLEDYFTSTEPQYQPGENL

Row | Structure (SMILES) | IC50 [1] [nM] | IC50 [2] [nM] | IC50 [3] [nM] | other results
1 | COc1cc2c(Nc3c(F)ccc4c3OCO4)ncnc2cc1OCCCN1CCOCC1 | 450 | 28 | 8160 | 
2 | COc1cc2c(Nc3cccc4c3OC(F)(F)O4)ncnc2cc1OCCCN1CCOCC1 |  | 270 |  | 
3 | COc1cc2c(Nc3c(Cl)ccc4c3OCO4)ncnc2cc1OCCCN1CCCCC1 | 130 | < 4 | 2170 | Vd [4]: 14.4 L/kg; Cmax [5]: 2960 nM; clearance [6]: 36 mL/min/kg; AUC [7]: 7900 ng·h/mL; concentration at 24 h [8]: 80 nM; half-life [9]: 5.8 h; solubility ([10]; read-out: S): > 2000 µM; pKa [11]: 9.7; IC50 [12]: > 100000 nM; Activity [13]: 13.7%; IC50 [14]: > 100000 nM; IC50 [15]: 11300 nM; bioavailability [16]: 86%
4 | COc1cc2c(Nc3cccc4cc[nH]c34)ncnc2cc1OCCCN1CCOCC1 |  | 260 |  | 
5 | COc1cccc(Nc2ncnc3cc(OC)c(OC)cc23)c1 |  | 253 |  | 
6 | COc1cc2c(Nc3c(Cl)ccc4ccoc34)ncnc2cc1OCCCN1CCOCC1 | 260 | 10 | 1380 | 
7 | COc1cc2c(Nc3ccc4c(c3)OCO4)ncnc2cc1OCCCN1CCOCC1 |  | 760 |  | 
8 | COc1cccc(Nc2ncnc3cc(OCCCN4CCOCC4)c(OC)cc23)c1 | 1050 | 37 | 1110 | 
9 | COc1cc2c(Nc3c(Cl)ccc4c3OCO4)ncnc2cc1OCC1CCN(C)CC1 | 260 |  | 15600 | Vd [4]: 17 L/kg; clearance [17]: 49 mL/min/kg; Cmax [5]: 910 nM; AUC [7]: 2500 ng·h/mL; concentration at 24 h [8]: 60 nM; half-life [9]: 5.7 h; solubility ([10]; read-out: S): > 3300 µM; pKa [11]: 9.4; IC50 [12]: > 100000 nM; Activity [13]: 9.8%; IC50 [14]: > 100000 nM; bioavailability [16]: 37%
10 | COc1cc2c(Nc3cccc4[nH]ccc34)ncnc2cc1OCCCN1CCOCC1 |  | 177 |  | 
11 | COc1cc2c(Nc3cccc4c3OCO4)ncnc2cc1OCCCN1CCOCC1 | 210 | 14 | 4960 | 
12 | COc1ccccc1Nc1ncnc2cc(OCCCN3CCOCC3)c(OC)cc12 |  | 560 |  | 
13 | COc1cc2c(Nc3cccc4c3OCC4)ncnc2cc1OCCCN1CCOCC1 |  | 433 |  | 
14 | COc1cc2c(Nc3cccc4c3OCCO4)ncnc2cc1OCCCN1CCOCC1 |  | 370 |  | 
15 | COc1cc2c(Nc3cccc4occc34)ncnc2cc1OCCCN1CCOCC1 |  | 16 | 250 | 
16 | COc1cc2c(Nc3cccc4ccoc34)ncnc2cc1OCCCN1CCOCC1 |  | 30 | 410 | 
17 | COc1ccc(Cl)c(Nc2ncnc3cc(OCCCN4CCOCC4)c(OC)cc23)c1 | 310 | 10 | 1180 | 
18 | COc1cc2c(Nc3cccc4c(Cl)coc34)ncnc2cc1OCCCN1CCOCC1 |  | < 4 | 100 | 
19 | COc1cc2c(Nc3c(Br)ccc4c3OCO4)ncnc2cc1OCCCN1CCOCC1 | 140 | < 4 | 42600 | 
20 | COc1cc2ncnc(Nc3c(Cl)ccc4c3OCO4)c2cc1OCCCN1CCOCC1 | 1200 | 50 | 73800 | 
21 | COc1cc2c(Nc3c(Cl)ccc4occc34)ncnc2cc1OCCCN1CCOCC1 | 230 | 10 | 1230 | 
22 | COc1cc2c(Nc3cccc4c(Cl)c[nH]c34)ncnc2cc1OCCCN1CCOCC1 | 980 | 20 | 2320 | 
23 | COc1ccc(Nc2ncnc3cc(OCCCN4CCOCC4)c(OC)cc23)cc1 |  | 477 |  | 
24 | COc1cc2c(Nc3c(Cl)ccc4c3OCO4)ncnc2cc1OCc1ccnc(C#N)c1 | 230 | 10 | 77000 | solubility [10]: 10 µM (≈ 4.62 µg/mL); pKa [11]: 4.9; Activity [13]: 1.6%
25 | CCOc1ccc(Cl)c(Nc2ncnc3cc(OCCCN4CCOCC4)c(OC)cc23)c1 |  | 963 |  | 
26 | COc1cc2c(Nc3cccc4c3ccn4C)ncnc2cc1OCCCN1CCOCC1 |  | 40 | 420 | 
27 | COc1cc2c(Nc3c(Cl)ccc4c3OCO4)ncnc2cc1OCCCN1CCOCC1 | 180 | < 4 | 17000 | solubility ([10]; read-out: S): 71 µM (≈ 33.6 µg/mL); pKa [11]: 7.2; IC50 [12]: > 100000 nM; Activity [13]: 10.5%; IC50 [14]: > 100000 nM; IC50 [15]: 17100 nM
28 | Clc1ccc2c(c1Nc1ncnc3cc(OCCCN4CCOCC4)ccc13)OCO2 | 670 | 10 | 91300 | 

— ChEMBL document CHEMBL1148412, “Discovery of a new class of anilinoquinazoline inhibitors with high affinity and specificity for the tyrosine kinase domain of c-Src” (J Med Chem, 2004)
